In ChEMBL document CHEMBL4808182, “Discovery of the Soluble Guanylate Cyclase Activator Runcaciguat (BAY 1101042)” (J Med Chem, 2021):
Calls of active or inactive are those of the source. The calls are words filed in the database; no cut-off is given here.

Assays:
[1] = target: T1, Guanylate cyclase soluble subunit alpha-1 (Rattus norvegicus) (UniProt P19686); assay: Activation of recombinant rat sGC alpha1 subunit expressed in CHO cells assessed as induction of [32P-cGMP] formation using alpha-[32P-GTP] as substrate measured after 6 mins by luminescence assay; type: cell-based; conditions: filed as activator
T1 sequence (whole entry): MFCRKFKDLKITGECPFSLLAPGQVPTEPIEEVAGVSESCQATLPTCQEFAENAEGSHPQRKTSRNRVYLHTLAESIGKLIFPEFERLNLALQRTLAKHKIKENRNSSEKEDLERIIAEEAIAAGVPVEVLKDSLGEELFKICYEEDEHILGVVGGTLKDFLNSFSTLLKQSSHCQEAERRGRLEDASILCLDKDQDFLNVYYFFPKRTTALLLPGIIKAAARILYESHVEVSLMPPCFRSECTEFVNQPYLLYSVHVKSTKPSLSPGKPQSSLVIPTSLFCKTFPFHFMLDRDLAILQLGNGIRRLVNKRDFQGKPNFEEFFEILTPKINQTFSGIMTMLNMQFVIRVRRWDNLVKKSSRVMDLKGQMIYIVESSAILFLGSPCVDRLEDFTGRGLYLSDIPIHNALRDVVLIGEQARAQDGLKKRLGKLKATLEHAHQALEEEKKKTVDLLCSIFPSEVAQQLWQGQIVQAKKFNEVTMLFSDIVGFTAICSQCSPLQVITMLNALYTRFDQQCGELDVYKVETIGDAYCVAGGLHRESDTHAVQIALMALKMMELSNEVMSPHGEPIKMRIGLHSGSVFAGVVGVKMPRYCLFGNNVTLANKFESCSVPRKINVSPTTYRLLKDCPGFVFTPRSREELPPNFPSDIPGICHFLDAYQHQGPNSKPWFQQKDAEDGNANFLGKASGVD

[2] = Activation of recombinant rat sGC expressed in CHO cells by luminescence assay; type: cell-based; conditions: CHO
Procedure, shortened: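 Stable CHO reporter cell line overexpressing rat sGC; cGMP formation read as luminescence. EC50 from concentration–response. MEC taken as lowest concentration giving at least threefold increase in basal luminescence.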

[3] = Volume of distribution at steady state in Wistar rat at 0.3 mg/kg, iv measured up to 24 hrs by LC-MS analysis; type: ADME, organism-based; conditions: in vivo, read-out: Vdss
[4] = Half life in Wistar rat at 0.3 mg/kg, iv measured up to 24 hrs by LC-MS analysis; type: ADME, organism-based; conditions: in vivo
[5] = Oral bioavailability in Wistar rat at 0.3 mg/kg measured up to 24 hrs by LC-MS analysis; type: ADME, organism-based; conditions: in vivo
[6] = Volume of distribution at steady state in Beagle dog at 0.3 mg/kg, iv measured up to 24 hrs by LC-MS analysis; type: ADME, organism-based, Canis lupus familiaris; conditions: in vivo, read-out: Vdss
[7] = Blood clearance in Beagle dog at 0.3 mg/kg, iv measured up to 24 hrs by LC-MS analysis; type: ADME, organism-based, Canis lupus familiaris; conditions: whole blood
[8] = Half life in cynomolgus monkey at 0.1 mg/kg, iv measured up to 24 hrs by LC-MS analysis; type: ADME, organism-based, Macaca fascicularis; conditions: in vivo
[9] = Oral bioavailability in cynomolgus monkey at 0.1 mg/kg measured up to 24 hrs by LC-MS analysis; type: ADME, organism-based, Macaca fascicularis; conditions: in vivo
[10] = target: T1, Guanylate cyclase soluble subunit alpha-1 (Rattus norvegicus); assay: Activation of recombinant rat sGC alpha1 subunit expressed in CHO cells assessed as induction of [32P-cGMP] formation by measuring fold change at 100 uM using alpha-[32P-GTP] as substrate measured after 6 mins by luminescence assay; conditions: filed as activator
Procedure, shortened: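 Highly purified recombinant sGC enzyme was tested for stimulation of cGMP production across 0.01 to 100 μM of compound. The read-out was fold activation over basal enzyme activity. The method followed earlier published sGC stimulator/activator characterization.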

[11] = target: T1, Guanylate cyclase soluble subunit alpha-1 (Rattus norvegicus); assay: Activation of recombinant rat sGC alpha1 subunit expressed in CHO cells assessed as induction of [32P-cGMP] formation at 0.01 to 100 uM using alpha-[32P-GTP] as substrate measured after 6 mins in presence of NO by luminescence assay; conditions: filed as activator, dose 0.01-100 µM
[12] = target: T1, Guanylate cyclase soluble subunit alpha-1 (Rattus norvegicus); assay: Activation of recombinant rat sGC alpha1 subunit expressed in CHO cells assessed as induction of [32P-cGMP] formation at 0.01 to 100 uM using alpha-[32P-GTP] as substrate measured after 6 mins in presence of ODQ by luminescence assay; type: cell-based; conditions: filed as activator, dose 0.01-100 µM
Aorta = assay: Vasorelaxant activity in Chinchilla rabbit aortic ring assessed as inhibition of phenylephrine-induced contractions; type: functional, tissue-based; conditions: Oryctolagus cuniculus
Heart = assay: Reduction in coronary perfusion pressure in heart isolated from Wistar rat at highest concentration relative to control; type: functional; parameters: scale not given: the % may be the effect or the level left
Procedure, shortened: (§1)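 Rat hearts in Langendorff perfusion were exposed to 10 nM–10 μM. Coronary perfusion pressure, heart rate, LVDP and +dp/dt were recorded.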

Rattus norvegicus [13] = species: Rattus norvegicus; assay: Effect on contractility in Wistar rat; type: functional; procedure, shortened: as §1
Rattus norvegicus [14] = assay: Effect on blood pressure in spontaneous hypertensive Wistar rat at 0.1 mg/kg, po by radiotelemetry; type: functional, organism-based
Procedure, shortened: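 Spontaneously hypertensive rats were given single oral doses of 0.1–3.0 mg/kg. Mean arterial pressure and heart rate were monitored for at least 24 h post dose, as % change.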

Rattus norvegicus [15] = assay: Reduction in blood pressure in spontaneous hypertensive Wistar rat at 0.3 to 3 mg/kg, po by radiotelemetry relative to control; type: functional; parameters: scale not given: the % may be the effect or the level left; conditions: dose 0.3-3 mg/kg
Rattus norvegicus [16] = assay: Cardioprotective activity in renin-transgenic rat carrying [[…]] gene assessed as reduction in heart hypertrophy at 1 to 10 mg/kg, po bid for 21 days; type: functional, organism-based; conditions: dose 1-10 mg/kg, time 21.0 day

MEC [1]: 1.8 nM
EC50 [2]: 11.2 nM
Vd [3]: 1.4 L/kg
half-life [4]: 7.5 h
bioavailability [5]: 95%
Vd [6]: 2.8 L/kg
clearance [7]: 23.3 mL/min/kg
half-life [8]: 10 h
bioavailability [9]: 81%
fold change (FC) [10]: 9.3
Activity [11]: Active
Activity [12]: Active
IC50 (Aorta): 39 nM
SMILES: C[C@H]([C@H](C(=O)Nc1cc([C@@H](CC(=O)O)C2CC2)ccc1Cl)c1ccc(Cl)cc1)C(F)(F)F [RUNCACIGUAT]
Activity (Heart): 45%
Activity (Rattus norvegicus [13]): inactive
Activity (Rattus norvegicus [14]): inactive
Activity (Rattus norvegicus [15]): 5%
Activity (Rattus norvegicus [16]): Active
